The record followed here is ChEMBL document CHEMBL4627401, “Structure Optimization of Gatastatin for the Development of γ-Tubulin-Specific Inhibitor” (ACS Med Chem Lett, 2020).

Molecules are shown by their SMILES. Activity calls are given as the source filed them. No cut-off for these calls is given here. A value given as a limit tells only on which side of the number the result lay.

Assay [1] is filed under the species Sus scrofa domesticus. The experiment in a line: Induction of porcine brain tubulin polymerization at 10 uM in presence of 0.2 M glutamate incubated for 30 mins by SDS-PAGE analysis (reference value: 36.3 +/- 8.1 %).
The test system of assay [2] is HeLa. As to the kind of experiment: Induction of microtubule depolymerization in human HeLa cells at 100 nM incubated for 6 hrs by immunofluorescence microscopic method. The format is functional, cell-based.
Assay [3] has as its system HeLa. The experiment in a line: Cytotoxicity against human HeLa cells assessed as reduction in cell viability incubated for 48 hrs by WST8 cells. The format is functional, cell-based. The gist of the method:
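HeLa cells were exposed to a range of concentrations for 48 h. Growth was read by WST-8 cell counting, and IC50 values were calculated from the resulting curves.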

The test system of assay [4] is HeLa. As to the kind of experiment: Cytotoxicity against human HeLa cells assessed as cell viability at 100 uM incubated for 48 hrs by WST8 cells relative to control. The format is functional. The note with it: read-out: Activity. (Formazan colour is commonly taken as a measure of viable cells.)
The species named for assay [5] is Sus scrofa domesticus. As to the kind of experiment: Inhibition of porcine brain tubulin polymerization assessed as residual tubulin polymerization at 30 uM in presence of 0.8 M glutamate incubated for 30 mins by SDS-PAGE analysis (reference value: 84.8 +/- 9.9 %). Summed up:
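Polymer was separated by ultracentrifugation (200,000g, 10 min, 25 °C), tubulin measured by 10% SDS-PAGE densitometry and expressed as % polymerized. Mean ± SD, three independent experiments.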

Assay [6] concerns HeLa. As to the kind of experiment: Induction of microtubule depolymerization in human HeLa cells at 30 uM incubated for 24 hrs by immunofluorescence microscopy. The format is functional, cell-based. Summed up: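 Interphase HeLa cells were treated for 24 h at 30 μM, then the MT network structure was examined by microscopy.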
Assay [7] has as its system HeLa. The experiment in a line: Inhibition of gamma-tubulin in human HeLa cells assessed as abnormal spindle formation at 30 uM incubated for 24 hrs by immunofluorescence microscopy analysis relative to control. The format is cell-based. Summed up:
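Exponentially growing HeLa cells were treated with 30 μM for 24 h, then spindle morphology was classified as normal bipolar, bipolar with misaligned chromosomes, or multipolar. More than 100 cells were scored per experiment. Mean ± SD, three independent experiments, with DMSO as control.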

Assay [8] relates to HeLa. As to the kind of experiment: Inhibition of gamma-tubulin nucleation in human HeLa cells at 10 uM incubated for 15 mins. The format is cell-based.
Assay [9] deals with HeLa. The experiment in a line: Inhibition of gamma-tubulin nucleation in human HeLa cells at 30 uM incubated for 15 mins. The format is cell-based.
Assay [10] concerns HeLa. The experiment in a line: Inhibition of gamma-tubulin in human HeLa cells assessed as abnormal spindle formation at 1 uM incubated for 24 hrs by immunofluorescence microscopy analysis relative to control. The format is cell-based.
The species entered for assay [11] is Homo sapiens. The experiment in a line: Inhibition of human gamma tubulin assessed as reduction in GTP binding to gamma-tubulin at 50 uM incubated for 15 mins by alpha-[32P]-GTP binding assay.
Assay [12] has as its system HeLa. As to the kind of experiment: Inhibition of gamma-tubulin nucleation in human HeLa cells at 100 uM incubated for 15 mins. The format is cell-based.
Assay [13] concerns HeLa. As to the kind of experiment: Inhibition of gamma-tubulin in human HeLa cells assessed as abnormal spindle formation incubated for 24 hrs by immunofluorescence microscopy analysis. The format is cell-based.
Assay [14] relates to HeLa. The experiment in a line: Inhibition of gamma-tubulin nucleation in human HeLa cells at 0.3 uM incubated for 15 mins. The format is cell-based.

Turning to `CC(=O)O[C@H]1C(=O)[C@@]2(C)[C@H]([C@H](OC(=O)c3ccccc3)[C@]3(O)C[C@H](OC(=O)[C@H](O)[C@@H](NC(=O)c4ccccc4)c4ccccc4)C(C)=C1C3(C)C)[C@]1(OC(C)=O)CO[C@@H]1C[C@@H]2O`, in [1], the Activity was determined as 91.6%. For the same molecule, the result in [2] was Active.

`COc1cc2c(=O)c(-c3cc(OC)c(OC)c(OC)c3OC)coc2cc1OCc1ccccc1`: the IC50 (in general, the concentration that gives 50% inhibition) in assay [3] is greater than 100 µM. Also, the viability at 100 µM in [4] came out at 77.3%. Further, the Activity in [5] was in the range of 69 to 92%. Also, in assay [6], the outcome was inactive. For the same molecule, the inhibition (commonly the relative decrease from the control value, in per cent) in [7] came to 65%. In assay [8], the inhibition entry is “inactive”. Moreover, the inhibition result in assay [9] is “Active”.

For `C#CCOc1cc2c(=O)c(-c3cc(OC)c4c(c3OC)OC(C)(C)O4)coc2cc1OCc1ccccc1`, in [3], the IC50 was greater than 100 µM. Moreover, in [4], the viability at 100 µM was determined as 102%. The Activity in assay [5] fell in the range of 69 to 92%. Also, in assay [6], the result was inactive. The inhibition entry in assay [7] was “inactive”.

`C=CCOc1cc2c(=O)c(-c3cc(OC)c4c(c3OC)OCO4)coc2cc1OCc1ccccc1`: the IC50 in assay [3] came out at 9.9 µM. Besides, in [5], the Activity was 69 to 92%. The result in assay [6] was inactive. In addition, the inhibition result in assay [9] is “Active”.

As for `COc1cc(-c2coc3cc(OCc4ccccc4)c(OC4CCCCO4)cc3c2=O)c(OC)c2c1OC(C)(C)O2` (centres undefined), in assay [3], the IC50 was greater than 100 µM. In assay [4], the viability at 100 µM was determined as 101%. Moreover, the Activity in assay [5] lay in the range of 69 to 92%. Besides, the result in assay [6] was inactive. Besides, in assay [7], the inhibition result was “inactive”.

`COc1cc(-c2coc3cc(OCc4ccccc4)c(O)cc3c2=O)c(OC)c2c1OCO2`: the IC50 in assay [3] amounted to 5.8 µM. In addition, the Activity in assay [5] lay in the range of 69 to 92%. Besides, in assay [6], the outcome was inactive. The inhibition entry in assay [9] is “Active”.

Turning to `COc1cc(-c2coc3cc(OCc4ccccc4)c(OCc4ccccc4)cc3c2=O)c(OC)c2c1OCO2`, in assay [3], the IC50 is 1.1 µM. Also, the Activity in assay [5] was 69 to 92%. Besides, in assay [6], the outcome was inactive. The inhibition entry in assay [9] and in assay [10] was “Active” in each case.

`COc1cc2c(c(OC)c1OC)-c1ccc(OC)c(=O)cc1[C@@H](NC(C)=O)CC2`: the result in assay [2] was Active.

Regarding `COc1cc2c(=O)c(-c3cc(OC)c4c(c3OC)OCO4)coc2cc1OCc1ccccc1`, the IC50 in [3] is 10.5 µM. Also, the Activity in [5] lay within 69 to 92%. In assay [6], the outcome was inactive. For the same molecule, the inhibition entry in assay [7], in assay [9] and in assay [11] was “Active” each time. For the same molecule, the inhibition result in assay [8] was “inactive”.

Regarding `C=CCOc1cc2c(=O)c(-c3cc(OC)c4c(c3OC)OC(C)(C)O4)coc2cc1OCc1ccccc1`, in [3], the IC50 is greater than 100 µM. For the same molecule, in [4], the viability at 100 µM was 107%. Also, the Activity in assay [5] was 69 to 92%. In addition, the outcome in assay [6] was inactive. Further, the inhibition result in assay [7] is “inactive”.

As for `COc1cc2c(=O)c(-c3ccc4c(c3)OCO4)coc2cc1OCc1ccccc1`, the IC50 in assay [3] is greater than 100 µM. Besides, the viability at 100 µM in [4] was found to be 101%. In addition, the Activity in assay [5] was in the range of 69 to 92%. Also, the result in assay [6] was inactive. Moreover, the inhibition entry in [7] and in [12] was “inactive” each time.

For the molecule `C#CCOc1cc2c(=O)c(-c3cc(OC)c4c(c3OC)OCO4)coc2cc1OCc1ccccc1`, the IC50 in [3] was 0.8 µM. The Activity in assay [5] lay within 69 to 92%. Moreover, the outcome in assay [6] was inactive. Also, the inhibition entry in [13] was “Dose-dependent effect”. Moreover, the inhibition entry in assay [9], in assay [14], in assay [11] and in [10] was “Active” each time.

With `COc1cc(-c2coc3cc(OCc4ccccc4)c(OC4CCCCO4)cc3c2=O)c(OC)c2c1OCO2` (centres undefined), in assay [3], the IC50 was greater than 100 µM. Moreover, the viability at 100 µM in assay [4] worked out at 99.1%. The Activity in assay [5] was in the range of 69 to 92%. Moreover, in [6], the result was inactive. In addition, the inhibition result in [12] is “inactive”.

Regarding `COc1cc(-c2coc3cc(OCc4ccccc4)c(O)cc3c2=O)c(OC)c2c1OC(C)(C)O2`, the IC50 in assay [3] was greater than 13 µM. In addition, in assay [5], the Activity is 69 to 92%. Besides, the outcome in [6] was inactive. The inhibition result in assay [7] is “inactive”.

Consider `COc1cc2c(=O)c(-c3cc(OC)c4c(c3OC)OC(C)(C)O4)coc2cc1OCc1ccccc1`, for which the IC50 in assay [3] was greater than 100 µM. In addition, in [4], the viability at 100 µM is 100%. In addition, the Activity in [5] lay within 69 to 92%. Also, in [6], the result was inactive. Further, the inhibition result in [7] and in assay [12] was “inactive” each time.

On to `COc1cc(-c2coc3cc(OCc4ccccc4)c(OCc4ccccc4)cc3c2=O)c(OC)c2c1OC(C)(C)O2`, for which, in assay [3], the IC50 is greater than 100 µM. Besides, the viability at 100 µM in [4] turned out to be 102%. In addition, in assay [5], the Activity was 69 to 92%. The outcome in assay [6] was inactive. In addition, the inhibition result in assay [7] is “inactive”.
